Source: PubChem
Rows were chosen to be rich in hits. Some 4.3% of all compounds tested hit in one or more screens of this group.
STAT3 inh-1 = reduces IL-6 driven STAT3 reporter signal | U3A cells, IL-6 STAT3-luciferase reporter, luminescence; host cell line lacks STAT1 | hit rate 0.89% among 190,000 | inhibition, % at 5.5 µM;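 active = inhibition above the mean inhibition across all screened compounds plus 3 SD, cut at about 44% in these data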;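 also: 0% = DMSO only wells and 100% = 100 µM nifuroxazide control wells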
STAT1 act = increases IFN-gamma driven STAT1 reporter signal | NIH 3T3 STAT1-luciferase reporter, luminescence; 100% = IFN-gamma alone, no compound | activation (% of control), % at 5.5 µM | hit rate 2.6% among 200,000;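 active = activation above the screen-wide mean activation plus 3 SD, cut at about 130% in these data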;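 also: raw ratio to IFN-gamma control signal so 100% means no change and 0% no light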
STAT1 blocker = STAT1 signaling inhibition; NIH 3T3 STAT1-luciferase reporter, IFN-gamma, luminescence; hit rate 0.35% among 200,000; inhibition, % at 5.5 µM;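 active = inhibition above a set limit, the mean inhibition across all tested compounds plus 3 SD, cut at about 34% in these data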;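 also: 0% = IFN-gamma with DMSO and 100% = IFN-gamma with 300 µM nifuroxazide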
STAT3 activator = activators of IL-6 induced STAT3 signaling. U3A cells, IL-6 STAT3-luciferase reporter, luminescence; 100% = signal with IL-6 EC80 alone. AID 871. hit rate 0.91% among 190,000. activation (% of control), % at 5.6 µM;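 active = activation above the screen-wide mean of compound activation plus 3 SD, cut at about 130% in these data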;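 also: 0% = background luminescence of wells with medium and substrate only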
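Assay system – human STAT1-deficient U3A cells with stable STAT3-luciferase reporter · Also added – IL-6 (33 ng/mL) · Schedule – compound 1 h, then IL-6 6 h at 37 °C · Technique – reporter luminescence signal · Evaluation – % activation versus median of IL-6-stimulated wells · Benchmarks – IL-6-only wells as 100% reference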
STAT3 inh-2 = confirmation of STAT3 signaling inhibitors. shares compounds with STAT3 inh-1. inhibition, % at 5.7 µM. hit rate 45% among 1,200. U3A cells, IL-6 STAT3 luciferase reporter, luminescence; cell line lacks STAT1;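 active = inhibition above the hit cutoff computed for the primary STAT3 screen, cut at about 44% in these data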;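 also: 0% = IL-6 plus DMSO and 100% = IL-6 plus nifuroxazide control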
NFkB inh STAT3ct = NF-kappaB inhibition in STAT3 inhibitor counter-screen. shares compounds with STAT3 inh-1. HEK293T NF-kB luciferase reporter, TNF-alpha induced. inhibition, % at 5.7 µM. hit rate 36% among 1,200. AID 1308;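 active = inhibition above the mean of solvent-only control wells plus 3 SD, cutoff set per campaign, cut at about 13% in these data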;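 also: 0% = TNF-alpha with DMSO and 100% = TNF-alpha with MG high control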
STAT1 inh 2 = counter-screen for STAT3 inhibitors: STAT1 inhibition | NIH 3T3 STAT1-luciferase reporter, IFN-gamma induced, luminescence | inhibition, % at 5.7 µM | AID 1317 | hit rate 27% among 1,200 | shares compounds with STAT3 inh-1;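 active = inhibition above the mean plus 3 SD of solvent-only control wells, limit set per screening run, cut at about 16% in these data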;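 also: 0% = DMSO with IFN-gamma and 100% = nifuroxazide control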
* = called active by the depositor.

`CC(=O)N1CCc2cc(C(=O)CN3CCN(c4cccc(Cl)c4)CC3)ccc21` gave STAT3 inh-1 45*, STAT1 act 96, STAT1 blocker 5, STAT3 activator 68, STAT3 inh-2 17, NFkB inh STAT3ct -8 and STAT1 inh 2 -14.
`O=C(CSc1cnc2ccccc2n1)c1ccc(F)cc1` gave STAT3 inh-1 58*, STAT1 act 115, STAT1 blocker -17, STAT3 activator 52, STAT3 inh-2 -3, NFkB inh STAT3ct -37 and STAT1 inh 2 -70.
Screening CC(=O)NC(Cc1cccc(F)c1)C(=O)NC1CCN(C(=O)c2ccc(C)cc2)CC1 (centres undefined) returned STAT3 inh-1 8, STAT1 act 92, STAT1 blocker 8 and STAT3 activator 99.
`COc1ccc(C(=O)C2CCCN(Cc3cccc4c3OCO4)C2)cc1OC` (centres undefined) gave STAT3 inh-1 -2, STAT1 act 93, STAT1 blocker 6 and STAT3 activator 106.
For O=C(c1cc(-c2ccc3c(c2)OCO3)on1)N1CCOCC1 the results were STAT3 inh-1 52*, STAT1 act 112, STAT1 blocker -14, STAT3 activator 59, STAT3 inh-2 5, NFkB inh STAT3ct -10 and STAT1 inh 2 -48.
CCOC(=O)c1sc(NC(=O)Nc2ccccc2F)nc1C was read as STAT3 inh-1 75*, STAT1 act 116, STAT1 blocker -18, STAT3 activator 38, STAT3 inh-2 61*, NFkB inh STAT3ct 39* and STAT1 inh 2 -19.
Cc1c(/C(O)=C2\C(=O)C(=O)N(CCCN(C)C)C2c2ccccc2)cnn1-c1ccccc1 (centres undefined) was read as STAT3 inh-1 26, STAT1 act 106, STAT1 blocker -9 and STAT3 activator 82.
O=C(Cc1ccccc1)N/N=C/c1ccccc1Cl was read as STAT3 inh-1 22, STAT1 act 106, STAT1 blocker -7 and STAT3 activator 90.
For Cc1nc(-c2ccc(C(=O)Nc3ccc(F)cc3)cc2)cs1 the results were STAT3 inh-1 52*, STAT1 act 94, STAT1 blocker 5, STAT3 activator 57, STAT3 inh-2 57*, NFkB inh STAT3ct -2 and STAT1 inh 2 -78.
Screening COc1cccc(NC(=O)Nc2nccc(C)n2)c1 returned STAT3 inh-1 71*, STAT1 act 69, STAT1 blocker 33, STAT3 activator 42, STAT3 inh-2 37, NFkB inh STAT3ct 3 and STAT1 inh 2 -58.
For Cn1nc(CC(=O)Nc2cccc3ncccc23)c2ccccc2c1=O the results were STAT3 inh-1 46*, STAT1 act 89, STAT1 blocker 12, STAT3 activator 66, STAT3 inh-2 33, NFkB inh STAT3ct 5 and STAT1 inh 2 17*.
Screening COc1cc(NC(=O)C/C(C)=N/NC(=O)Cc2ccccc2)c(OC)cc1Cl returned STAT3 inh-1 -1, STAT1 act 89, STAT1 blocker 13 and STAT3 activator 100.
For COC(=O)c1sccc1N/N=C/c1cccc(OC)c1O the results were STAT3 inh-1 60*, STAT1 act 104, STAT1 blocker -4, STAT3 activator 49, STAT3 inh-2 19, NFkB inh STAT3ct -9 and STAT1 inh 2 -3.
For CC(C)[C@H](NC(N)=O)C(=O)Nc1cccc(S(=O)(=O)N2CCOCC2)c1 the results were STAT3 inh-1 2, STAT1 act 105, STAT1 blocker -7 and STAT3 activator 105.
`Cc1cc(C)n(-c2ccc(C(=O)Nc3ccc(S(=O)(=O)NCc4ccco4)cc3)cc2)n1` gave STAT3 inh-1 75*, STAT1 act 90, STAT1 blocker 11, STAT3 activator 37, STAT3 inh-2 56*, NFkB inh STAT3ct 17* and STAT1 inh 2 19*.
CCOc1ccc(S(=O)(=O)NCc2ccncc2)cc1 was read as STAT3 inh-1 88*, STAT1 act 74, STAT1 blocker 28, STAT3 activator 27, STAT3 inh-2 82*, NFkB inh STAT3ct 34* and STAT1 inh 2 24*.
Screening CCOC(=O)c1cc(NC(=O)c2ccccc2)c(=O)n2c1oc1ccccc12 returned STAT3 inh-1 22, STAT1 act 114, STAT1 blocker -17 and STAT3 activator 85.
